Published values from different studies.
Each line is one published result; the experiments were not run side by side.
Target: 3-phosphoinositide-dependent protein kinase 1 (PDPK1, Homo sapiens, UniProt O15530)
Sequence (O15530 1-556, as in one of the studies): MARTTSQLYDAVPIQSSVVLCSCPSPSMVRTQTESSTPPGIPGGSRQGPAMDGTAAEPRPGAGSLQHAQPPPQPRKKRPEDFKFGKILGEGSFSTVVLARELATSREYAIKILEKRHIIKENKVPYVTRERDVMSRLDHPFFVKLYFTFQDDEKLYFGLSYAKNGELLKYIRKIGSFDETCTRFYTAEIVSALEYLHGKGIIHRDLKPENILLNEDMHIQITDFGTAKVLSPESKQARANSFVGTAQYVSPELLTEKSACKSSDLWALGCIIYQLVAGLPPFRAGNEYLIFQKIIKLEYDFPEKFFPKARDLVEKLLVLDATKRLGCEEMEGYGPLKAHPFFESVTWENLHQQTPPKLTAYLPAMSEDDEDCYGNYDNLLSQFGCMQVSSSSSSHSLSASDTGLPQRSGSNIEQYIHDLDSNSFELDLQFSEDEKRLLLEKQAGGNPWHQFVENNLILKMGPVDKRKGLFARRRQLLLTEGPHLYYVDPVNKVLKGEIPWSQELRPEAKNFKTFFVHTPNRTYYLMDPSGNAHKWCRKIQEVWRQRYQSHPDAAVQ

SMILES	assay	conditions	remaining binding [%]
N[C@H]1CCN(c2nccc(-c3cnn4ncccc34)n2)C1	binding	1 µM	97
CNC(=O)c1cc(Oc2ccc(NC(=O)Nc3ccc(Cl)c(C(F)(F)F)c3)cc2)ccn1	cell-free assay, competition with immobilised ligand	10 µM	85
O=C(c1ccc(Nc2nccc(-c3cc4ccccc4s3)n2)cc1)N1CCC(N2CCCC2)CC1	binding, competition with immobilised ligand	1 µM	100
Cc1nc(Nc2ncc(C(=O)Nc3c(C)cccc3Cl)s2)cc(N2CCN(CCO)CC2)n1	cell-free assay, competition with immobilised ligand	10 µM	100
C[C@@H](c1ccc(-n2cnc3c(N)ncnc32)cc1)N1CCc2nn(C)c(Cc3ccccc3)c2C1=O	binding, competition with immobilised ligand	0.1 µM	100
c1cnn2ncc(-c3ccnc(N4CCC45COC5)n3)c2c1	binding	1 µM	98
C[C@@]1(Cc2ccc(C#N)cc2)C(=O)N(c2cc(Cl)cc(Cl)c2)c2ncc(C(=O)NC3(c4nc(C5CCC5)no4)CC3)n21	cell-free assay, competition with immobilised ligand	1 µM	100
CS(=O)(=O)CCNCc1ccc(-c2ccc3ncnc(Nc4ccc(OCc5cccc(F)c5)c(Cl)c4)c3c2)o1	cell-free assay, competition with immobilised ligand	10 µM	100
C[C@H](c1ccc(F)cc1)N(Cc1cccc(C(=O)O)c1)C(=O)c1cnc2ccccc2c1	cell-free assay, competition with immobilised ligand	1 µM	100
Cc1cnn2ncc(-c3ccnc(N(C)C)n3)c2c1	binding	1 µM	100
Cc1c(C(=O)O)cc(-c2ccc(C3CCNCC3)cc2)c2ccc(-c3ccc(C(F)(F)F)cc3)cc12	binding, competition with immobilised ligand	1 µM	100
O=C(NCCCN1CCOCC1)c1ccc(Nc2ncc(Cl)c(-c3ccc(Cl)s3)n2)cc1	binding, competition with immobilised ligand	1 µM	100
C[C@@H]1CCN(c2nccc(-c3cnn4ncccc34)n2)C1	binding	1 µM	89
O=C(c1ccc(Nc2ncc(Cl)c(-c3ccc(Cl)s3)n2)cc1)N1CCC(N2CCCC2)CC1	binding, competition with immobilised ligand	1 µM	82
CN(C)c1nccc(-c2cnn3ncccc23)n1	binding	1 µM	100
COc1ncc2cc3ccccc3nc2c1C#N	cell-free assay, competition with immobilised ligand	5 µM	88
CCN(CC)Cc1cc(Nc2ccnc3cc(Cl)ccc23)ccc1O	cell-free assay, competition with immobilised ligand	10 µM	93

SMILES	assay	conditions	remaining binding [%]
C[C@@H]1CN(c2ccc3ncc(-c4ccc5[nH]nc(C6CC6)c5c4)n3n2)C[C@H](C)O1	binding, competition with immobilised ligand	0.5 µM	100
COc1ccc2c(c1)O[C@@H](c1ccc(OC)c(OC)c1)C[C@H]2NC(=O)C1(c2ccc3c(c2)OC(F)(F)O3)CC1	cell-free assay, competition with immobilised ligand	1 µM	100
Cc1ccc(NC(=O)c2ccc(CN3CCN(C)CC3)cc2)cc1Nc1nccc(-c2cccnc2)n1	cell-free assay, competition with immobilised ligand	0.1 µM	100
COc1ccc2cc(OCC3(C(=O)O)CN(C(=O)c4ccc(F)cc4)C3)ccc2c1	cell-free assay, competition with immobilised ligand	1 µM	100
Cc1c(-c2ccccc2)oc2c(C(=O)OCCN3CCCCC3)cccc2c1=O	cell-free assay, competition with immobilised ligand	0.1 µM	100
CN(C)c1nccc(-c2cnc3ncccn23)n1	binding	1 µM	100
CS(=O)(=O)NCC[C@H](NC(=O)c1cncc2c1cnn2-c1ccc(F)cc1)c1ccnc(S(C)(=O)=O)c1	cell-free assay, competition with immobilised ligand	1 µM	100
COc1cnc(Nc2cccc(S(N)(=O)=O)c2)nc1N1CCN(c2ccccc2)C(=O)C1	binding, competition with immobilised ligand	1 µM	100
FC(F)(F)Oc1cccc(-c2cnc3ccc(-c4ccncc4)nn23)c1	cell-free assay, competition with immobilised ligand	5 µM	90
Cn1cc(Cl)c2c(Oc3c(F)cc(Nc4cc(Cl)nc(N)n4)cc3F)ccnc21	cell-free assay, competition with immobilised ligand	0.1 µM	61
CN1CC[C@H](c2c(O)cc(O)c3c(=O)cc(-c4ccccc4Cl)oc23)[C@H](O)C1	cell-free assay, competition with immobilised ligand	0.1 µM	100
O=C(NC[C@@H]1[C@H]2CN(C(=O)OCc3cc(C(F)(F)F)cc(C(F)(F)F)c3)C[C@@H]12)c1ccc2[nH]nnc2c1	cell-free assay, competition with immobilised ligand	1 µM	96
CNC(=O)[C@@H]1CC[C@@H](n2c(-c3ccc4cnccc4c3)nc3ccc(C(=O)NCc4cccc(C(N)=O)c4)cc32)C1	binding, competition with immobilised ligand	1 µM	51
CCN1CCN(Cc2ccc(C(=O)Nc3ccc(C)c(Oc4ccc5c(c4)CC(=O)N5)c3)cc2C(F)(F)F)CC1	binding, competition with immobilised ligand	1 µM	100
CCN(CC)CCNC(=O)c1c(C)[nH]c(/C=C2\C(=O)Nc3ccc(F)cc32)c1C	cell-free assay, competition with immobilised ligand	0.1 µM	100
O=C(Nc1c[nH]nc1C(=O)NC1CCNCC1)c1cc(F)cc(F)c1	binding, competition with immobilised ligand	1 µM	90
